Measured values reported in ChEMBL document CHEMBL3877325, “Novel salicylanilides from 4,5-dihalogenated salicylic acids: Synthesis, antimicrobial activity and cytotoxicity” (Bioorg Med Chem, 2017).
In brackets after ≈: the same amount, converted by molar mass.

Experiments:
Mycobacterium kansasii [1] = assay: Antimycobacterial activity against Mycobacterium kansasii isolate 235/80 after 14 days by micromethod; assay type: functional; conditions: isolate 235/80, 336 h
Outline: (§1)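 MIC in Šula's semisynthetic medium at 37 °C, read after 7, 14 and 21 days. Inoculum is strain dilution 10^-4; 235/80 is a collection strain and 6509/96 a clinical isolate. Compounds are added as DMSO solutions at 500, 250, 125, 62.5, 32, 16, 8, 4, 2, 1 and 0.5 µM. INH (in sterile water) and PAS are the reference drugs.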

Mycobacterium kansasii [2] = assay: Antimycobacterial activity against Mycobacterium kansasii isolate 235/80 after 7 days by micromethod; assay type: functional; conditions: isolate 235/80, 168 h; outline: as §1
Mycobacterium avium [3] = assay: Antimycobacterial activity against Mycobacterium avium My 330/80 after 14 days by micromethod; assay type: functional; conditions: My 330/80, 336 h
Outline: (§2)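 M. avium My 330/80 (collection strain) inoculated at 10^-5 dilution into Šula's semisynthetic medium. Compounds added from DMSO solutions at 500, 250, 125, 62.5, 32, 16, 8, 4, 2, 1 and 0.5 µM. MIC determined by micromethod at 37 °C, read after 14 and 21 days.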

Mycobacterium kansasii [4] = assay: Antimycobacterial activity against Mycobacterium kansasii isolate 6509/96 after 7 days by micromethod; assay type: functional; conditions: isolate 6509/96, 168 h; outline: as §1
Mycobacterium avium [5] = assay: Antimycobacterial activity against Mycobacterium avium My 330/80 after 21 days by micromethod; assay type: functional; conditions: My 330/80, 504 h; outline: as §2
[6] = test system: Mycobacterium tuberculosis; assay: Antimycobacterial activity against Mycobacterium tuberculosis H37Rv My 331/88 after 21 days by micromethod; assay type: functional; conditions: H37Rv My 331/88, 504 h
Outline: (§3)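 MIC micromethod in Šula's semisynthetic medium at 37 °C, read after 14 and 21 days. Compounds added as DMSO solutions at 500 down to 0.5 µM (twofold-type series: 500, 250, 125, 62.5, 32, 16, 8, 4, 2, 1, 0.5 µM). Isoniazid standard given in sterile water.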

[7] = Cytotoxicity against human HepG2 cells assessed as reduction in cell viability after 24 hrs by MTS assay; assay type: toxicity, cell-based
Outline: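 HepG2 cells (passages 33-37) are grown in MEM with 10% FBS, L-glutamine and non-essential amino acids. They are seeded at 1 × 10^4 cells/well and treated next day with 0.1-100 µM in triplicate for 24 h at 37 °C, 5% CO2. MTS reagent is added for 2 h and A490 read.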

Mycobacterium kansasii [8] = assay: Antimycobacterial activity against Mycobacterium kansasii isolate 6509/96 after 21 days by micromethod; assay type: functional; conditions: isolate 6509/96, 504 h; outline: as §1
Mycobacterium kansasii [9] = assay: Antimycobacterial activity against Mycobacterium kansasii isolate 6509/96 after 14 days by micromethod; assay type: functional; conditions: isolate 6509/96, 336 h; outline: as §1
[10] = Selectivity index, ratio of IC50 for human HepG2 cells to MIC for Mycobacterium tuberculosis H37Rv after 21 days; assay type: toxicity, cell-based; conditions: HepG2 cells versus Mycobacterium tuberculosis H37Rv, read-out: Selectivity Index
Outline: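 HepG2 cells (passages 33-37) seeded at 1 × 10^4 per well and treated next day with 0.1–100 µM in triplicate. After 24 h at 37 °C, 5% CO2, MTS reagent added for 2 h and absorbance read at 490 nm. IC50 taken from viability relative to untreated control, then divided by the 21-day H37Rv MIC.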

Mycobacterium kansasii [11] = assay: Antimycobacterial activity against Mycobacterium kansasii isolate 235/80 after 21 days by micromethod; assay type: functional; conditions: isolate 235/80, 504 h; outline: as §1
[12] = test system: Mycobacterium tuberculosis; assay: Antimycobacterial activity against Mycobacterium tuberculosis H37Rv My 331/88 after 14 days by micromethod; assay type: functional; conditions: H37Rv My 331/88, 336 h; outline: as §3

O=C(Nc1cc(C(F)(F)F)cc(C(F)(F)F)c1)c1ccc(Br)cc1O
MIC (Mycobacterium kansasii [1]): 8 µM (≈ 3.43 µg/mL)
MIC (Mycobacterium kansasii [2]): 8 µM (≈ 3.43 µg/mL)
MIC (Mycobacterium avium [3]): 32 µM (≈ 13.7 µg/mL)
MIC (Mycobacterium kansasii [4]): 8 µM (≈ 3.43 µg/mL)
MIC (Mycobacterium avium [5]): 32 µM (≈ 13.7 µg/mL)
MIC [6]: 4 µM (≈ 1.71 µg/mL)
IC50 at 24 h [7]: 8.08 µM
MIC (Mycobacterium kansasii [8]): 16 µM (≈ 6.85 µg/mL)
MIC (Mycobacterium kansasii [9]): 16 µM (≈ 6.85 µg/mL)
selectivity ratio at 504 h [10]: 2.02
MIC (Mycobacterium kansasii [11]): 16 µM (≈ 6.85 µg/mL)
MIC [12]: 2 µM (≈ 0.856 µg/mL)

O=C(Nc1ccc(Br)cc1)c1cc(Cl)c(Br)cc1O
MIC (Mycobacterium kansasii [1]): 8 µM (≈ 3.24 µg/mL)
MIC (Mycobacterium kansasii [2]): 4 µM (≈ 1.62 µg/mL)
MIC (Mycobacterium avium [3]): 32 µM (≈ 13 µg/mL)
MIC (Mycobacterium kansasii [4]): 4 µM (≈ 1.62 µg/mL)
MIC (Mycobacterium avium [5]): 32 µM (≈ 13 µg/mL)
MIC [6]: 2 µM (≈ 0.811 µg/mL)
IC50 at 24 h [7]: 9.78 µM
MIC (Mycobacterium kansasii [8]): 8 µM (≈ 3.24 µg/mL)
MIC (Mycobacterium kansasii [9]): 8 µM (≈ 3.24 µg/mL)
selectivity ratio at 504 h [10]: 4.89
MIC (Mycobacterium kansasii [11]): 8 µM (≈ 3.24 µg/mL)
MIC [12]: 2 µM (≈ 0.811 µg/mL)

O=C(Nc1cc(C(F)(F)F)cc(C(F)(F)F)c1)c1cc(Cl)c(Br)cc1O
MIC (Mycobacterium kansasii [1]): 8 µM (≈ 3.7 µg/mL)
MIC (Mycobacterium kansasii [2]): 8 µM (≈ 3.7 µg/mL)
MIC (Mycobacterium avium [3]): 32 µM (≈ 14.8 µg/mL)
MIC (Mycobacterium kansasii [4]): 8 µM (≈ 3.7 µg/mL)
MIC (Mycobacterium avium [5]): 32 µM (≈ 14.8 µg/mL)
MIC [6]: 2 µM (≈ 0.925 µg/mL)
IC50 at 24 h [7]: 4.8 µM
MIC (Mycobacterium kansasii [8]): 8 µM (≈ 3.7 µg/mL)
MIC (Mycobacterium kansasii [9]): 8 µM (≈ 3.7 µg/mL)
selectivity ratio at 504 h [10]: 2.4
MIC (Mycobacterium kansasii [11]): 8 µM (≈ 3.7 µg/mL)
MIC [12]: 2 µM (≈ 0.925 µg/mL)

O=C(Nc1ccc(Cl)c(Cl)c1)c1ccc(Br)cc1O
MIC (Mycobacterium kansasii [1]): 4 µM (≈ 1.44 µg/mL)
MIC (Mycobacterium kansasii [2]): 4 µM (≈ 1.44 µg/mL)
MIC (Mycobacterium avium [3]): 16 µM (≈ 5.78 µg/mL)
MIC (Mycobacterium kansasii [4]): 4 µM (≈ 1.44 µg/mL)
MIC (Mycobacterium avium [5]): 16 µM (≈ 5.78 µg/mL)
MIC [6]: 2 µM (≈ 0.722 µg/mL)
IC50 at 24 h [7]: 17.7 µM
MIC (Mycobacterium kansasii [8]): 8 µM (≈ 2.89 µg/mL)
MIC (Mycobacterium kansasii [9]): 4 µM (≈ 1.44 µg/mL)
selectivity ratio at 504 h [10]: 8.84
MIC (Mycobacterium kansasii [11]): 4 µM (≈ 1.44 µg/mL)
MIC [12]: 1 µM (≈ 0.361 µg/mL)

O=C(Nc1ccc(C(F)(F)F)cc1)c1cc(Br)c(Br)cc1O
MIC (Mycobacterium kansasii [1]): 4 µM (≈ 1.76 µg/mL)
MIC (Mycobacterium kansasii [2]): 4 µM (≈ 1.76 µg/mL)
MIC (Mycobacterium avium [3]): 32 µM (≈ 14 µg/mL)
MIC (Mycobacterium kansasii [4]): 4 µM (≈ 1.76 µg/mL)
MIC (Mycobacterium avium [5]): 62.5 µM (≈ 27.4 µg/mL)
MIC [6]: 2 µM (≈ 0.878 µg/mL)
IC50 at 24 h [7]: 6.25 µM
MIC (Mycobacterium kansasii [8]): 4 µM (≈ 1.76 µg/mL)
MIC (Mycobacterium kansasii [9]): 4 µM (≈ 1.76 µg/mL)
selectivity ratio at 504 h [10]: 3.13
MIC (Mycobacterium kansasii [11]): 4 µM (≈ 1.76 µg/mL)
MIC [12]: 2 µM (≈ 0.878 µg/mL)

O=C(Nc1ccc(Cl)c(Cl)c1)c1cc(Cl)c(Br)cc1O
MIC (Mycobacterium kansasii [1]): 8 µM (≈ 3.16 µg/mL)
MIC (Mycobacterium kansasii [2]): 8 µM (≈ 3.16 µg/mL)
MIC (Mycobacterium avium [3]): 125 µM (≈ 49.4 µg/mL)
MIC (Mycobacterium kansasii [4]): 8 µM (≈ 3.16 µg/mL)
MIC (Mycobacterium avium [5]): 125 µM (≈ 49.4 µg/mL)
MIC [6]: 4 µM (≈ 1.58 µg/mL)
IC50 at 24 h [7]: 11.1 µM
MIC (Mycobacterium kansasii [8]): 8 µM (≈ 3.16 µg/mL)
MIC (Mycobacterium kansasii [9]): 8 µM (≈ 3.16 µg/mL)
selectivity ratio at 504 h [10]: 2.76
MIC (Mycobacterium kansasii [11]): 8 µM (≈ 3.16 µg/mL)
MIC [12]: 2 µM (≈ 0.791 µg/mL)

O=C(Nc1ccc(Br)cc1)c1cc(Br)c(Br)cc1O
MIC (Mycobacterium kansasii [1]): 8 µM (≈ 3.6 µg/mL)
MIC (Mycobacterium kansasii [2]): 4 µM (≈ 1.8 µg/mL)
MIC (Mycobacterium avium [3]): 32 µM (≈ 14.4 µg/mL)
MIC (Mycobacterium kansasii [4]): 8 µM (≈ 3.6 µg/mL)
MIC (Mycobacterium avium [5]): 32 µM (≈ 14.4 µg/mL)
MIC [6]: 4 µM (≈ 1.8 µg/mL)
IC50 at 24 h [7]: 17.9 µM
MIC (Mycobacterium kansasii [8]): 8 µM (≈ 3.6 µg/mL)
MIC (Mycobacterium kansasii [9]): 8 µM (≈ 3.6 µg/mL)
selectivity ratio at 504 h [10]: 4.47
MIC (Mycobacterium kansasii [11]): 8 µM (≈ 3.6 µg/mL)
MIC [12]: 4 µM (≈ 1.8 µg/mL)

O=C(Nc1ccc(C(F)(F)F)cc1)c1cc(Cl)c(Br)cc1O
MIC (Mycobacterium kansasii [1]): 4 µM (≈ 1.58 µg/mL)
MIC (Mycobacterium kansasii [2]): 4 µM (≈ 1.58 µg/mL)
MIC (Mycobacterium avium [3]): 32 µM (≈ 12.6 µg/mL)
MIC (Mycobacterium kansasii [4]): 4 µM (≈ 1.58 µg/mL)
MIC (Mycobacterium avium [5]): 32 µM (≈ 12.6 µg/mL)
MIC [6]: 2 µM (≈ 0.789 µg/mL)
IC50 at 24 h [7]: 6.52 µM
MIC (Mycobacterium kansasii [8]): 4 µM (≈ 1.58 µg/mL)
MIC (Mycobacterium kansasii [9]): 4 µM (≈ 1.58 µg/mL)
selectivity ratio at 504 h [10]: 3.26
MIC (Mycobacterium kansasii [11]): 4 µM (≈ 1.58 µg/mL)
MIC [12]: 1 µM (≈ 0.395 µg/mL)

O=C(Nc1ccc(Cl)c(Cl)c1)c1cc(Br)c(Br)cc1O
MIC (Mycobacterium kansasii [1]): 8 µM (≈ 3.52 µg/mL)
MIC (Mycobacterium kansasii [2]): 8 µM (≈ 3.52 µg/mL)
MIC (Mycobacterium avium [3]): 62.5 µM (≈ 27.5 µg/mL)
MIC (Mycobacterium kansasii [4]): 8 µM (≈ 3.52 µg/mL)
MIC (Mycobacterium avium [5]): 62.5 µM (≈ 27.5 µg/mL)
MIC [6]: 4 µM (≈ 1.76 µg/mL)
IC50 at 24 h [7]: 7.96 µM
MIC (Mycobacterium kansasii [8]): 8 µM (≈ 3.52 µg/mL)
MIC (Mycobacterium kansasii [9]): 8 µM (≈ 3.52 µg/mL)
selectivity ratio at 504 h [10]: 1.99
MIC (Mycobacterium kansasii [11]): 8 µM (≈ 3.52 µg/mL)
MIC [12]: 2 µM (≈ 0.88 µg/mL)

O=C(Nc1cc(C(F)(F)F)cc(C(F)(F)F)c1)c1cc(Br)c(Br)cc1O
MIC (Mycobacterium kansasii [1]): 8 µM (≈ 4.06 µg/mL)
MIC (Mycobacterium kansasii [2]): 4 µM (≈ 2.03 µg/mL)
MIC (Mycobacterium avium [3]): 16 µM (≈ 8.11 µg/mL)
MIC (Mycobacterium kansasii [4]): 8 µM (≈ 4.06 µg/mL)
MIC (Mycobacterium avium [5]): 32 µM (≈ 16.2 µg/mL)
MIC [6]: 2 µM (≈ 1.01 µg/mL)
IC50 at 24 h [7]: 3 µM
MIC (Mycobacterium kansasii [8]): 8 µM (≈ 4.06 µg/mL)
MIC (Mycobacterium kansasii [9]): 8 µM (≈ 4.06 µg/mL)
selectivity ratio at 504 h [10]: 1.5
MIC (Mycobacterium kansasii [11]): 8 µM (≈ 4.06 µg/mL)
MIC [12]: 2 µM (≈ 1.01 µg/mL)

Nc1ccc(C(=O)O)c(O)c1 [AMINOSALICYLIC ACID]
MIC (Mycobacterium kansasii [1]): 1000 µM (≈ 153 µg/mL)
MIC (Mycobacterium kansasii [2]): 125 µM (≈ 19.1 µg/mL)
MIC (Mycobacterium avium [3]): 32 µM (≈ 4.9 µg/mL)
MIC (Mycobacterium kansasii [4]): 32 µM (≈ 4.9 µg/mL)
MIC (Mycobacterium avium [5]): 125 µM (≈ 19.1 µg/mL)
MIC [6]: 62.5 µM (≈ 9.57 µg/mL)
MIC (Mycobacterium kansasii [8]): 500 µM (≈ 76.6 µg/mL)
MIC (Mycobacterium kansasii [9]): 125 µM (≈ 19.1 µg/mL)
MIC (Mycobacterium kansasii [11]): > 1000 µM
MIC [12]: 62.5 µM (≈ 9.57 µg/mL)

NNC(=O)c1ccncc1 [ISONIAZID]
MIC (Mycobacterium kansasii [1]): > 250 µM
MIC (Mycobacterium kansasii [2]): > 250 µM
MIC (Mycobacterium avium [3]): > 250 µM
MIC (Mycobacterium kansasii [4]): 4 µM (≈ 0.549 µg/mL)
MIC (Mycobacterium avium [5]): > 250 µM
MIC [6]: 1 µM (≈ 0.137 µg/mL)
MIC (Mycobacterium kansasii [8]): 8 µM (≈ 1.1 µg/mL)
MIC (Mycobacterium kansasii [9]): 8 µM (≈ 1.1 µg/mL)
MIC (Mycobacterium kansasii [11]): > 250 µM
MIC [12]: 0.5 µM (≈ 0.0686 µg/mL)
